Source: PubChem BioAssay AID504623 (Broad Institute, 2011)
Records with an inconclusive call do not appear. Calls of active or inactive are those of the source.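 The calls were made as follows: active = mean replicate inhibition of at least 25% with at least 60% of replicates reaching that level; inconclusive = only one of the two criteria is met; inactive = neither criterion met.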

system: SUM159 tumorsphere formation, imaging count, 8-9 days; assay: inhibition of SUM159 tumorsphere formation, late-stage follow-up, orthogonal assay for breast cancer stem cell project, imaging, SUM159 cells, single point, dry powder (AID 504623); settings: at 25 µM; stronger effect = higher value
In short: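 Material: SUM159 cells forming tumorspheres in methylcellulose suspension; Quantity: 1000 cells/well; Buffer or medium: medium plus 0.5% methylcellulose; Compound: single dose, 200 nL pinned compound; Incubation: Sphere formation over 8 days at 37 °C, 5% CO2; Technique: Brightfield imaging at 2x, 9 sites/well; Format: Ultra-low-attachment multiwell plate.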

| SMILES | inhibition |
| --- | --- |
| COc1cccc(OCc2ccc(C(=O)Nc3nc(C)cs3)o2)c1 | -6.02% (inactive) |
| Cc1csc(NC(=O)c2ccc(COc3cccc(Cl)c3)o2)n1 | 19.5% (inactive) |
| CC(C)c1ccc(/C=C/C(=O)NC2=NCCS2)cc1 | 10.4% (inactive) |
| O=C(COc1c(Cl)cc(Cl)cc1Cl)N/N=C/c1ccc[nH]1 | -7.47% (inactive) |
| CC(C)(C)c1ccc(C2CC2C(=O)N/N=C/c2ccc[nH]2)cc1 (centres undefined) | 62.8% |
| Cc1csc(NC(=O)c2ccc(COc3ccccc3F)o2)n1 | 4.83% (inactive) |
| CC(C)c1ccc(/C=C/C(=O)Nc2ccccc2)cc1 | 62.4% |
| Cc1cc(Cl)ccc1OCC(=O)N/N=C/c1ccc[nH]1 | 3.98% (inactive) |
| O=C(/C=C/c1ccc(-c2ccccc2)cc1)NC1=NCCS1 | 4.08% (inactive) |
| Cc1csc(NC(=O)c2ccc(COc3cccc(OC(F)(F)F)c3)o2)n1 | 22.2% (inactive) |
| CC(C)(C)c1ccc2c(c1)OC(C(=O)N/N=C/c1ccc[nH]1)CO2 (centres undefined) | 34.1% |
| Cc1csc(NC(=O)c2ccc(COc3ccccc3)o2)n1 | 21.4% (inactive) |
| Cc1csc(NC(=O)c2ccc(COc3cccc(C#N)c3)o2)n1 | 44.2% |
| O=C(COc1ccc(Cl)cc1Cl)N/N=C/c1ccc[nH]1 | -22.3% (inactive) |
